Data from ChEMBL document CHEMBL1157649, “Cytotoxic 2-benzylidene-6-(nitrobenzylidene)cyclohexanones which display substantially greater toxicity for neoplasms than non-malignant cells” (Bioorg Med Chem, 2010).
The source made the active and inactive calls. No cut-off for these calls is given here.

Columns and labels:
Mus musculus [1] = organism: Mus musculus; experiment: Toxicity in mouse; type: organism-based; conditions: in vivo
In short: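 Neurotoxicity was recorded as the number of affected mice per number treated at each dose. Testing was run under National Institute of Neurological Disorders and Stroke screening protocols.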

[2] = Cytotoxicity against human HGF cells after 24 hrs; type: cell-based; conditions: hgf, 24 h
In short: (§1)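 Cells (HGF gingival fibroblasts, HPC pulp cells, HPLF periodontal ligament fibroblasts, HSC-2 and HSC-4 squamous carcinoma, HL-60 promyelocytic leukemia) were exposed to graded concentrations for 24 h, up to a maximum of 400 μM. CC50 is the concentration reducing viable cell number by 50%, taken from dose–response curves. Values are from duplicate determinations differing by less than 5%.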

[3] = Cytotoxicity against human HPC cells after 24 hrs; type: cell-based; conditions: hpc, 24 h; in short: as §1
[4] = Cytotoxicity against human HPLF cells after 24 hrs; type: cell-based; conditions: hplf, 24 h; in short: as §1
HSC-2 [5] = experiment: Cytotoxicity against human HSC2 cells after 24 hrs; type: functional; conditions: HSC-2, 24 h; in short: as §1
HSC-2 [6] = experiment: Selectivity index, ratio of CC50 for human normal cells to CC50 for human HSC2 cells; type: functional
In short: (§2)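 The index is the average CC50 toward the three normal cell types (HGF, HPC, HPLF) divided by the CC50 toward the indicated malignant line.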

HSC-4 [7] = experiment: Cytotoxicity against human HSC4 cells after 24 hrs; type: functional; conditions: HSC-4, 24 h; in short: as §1
HSC-4 [8] = experiment: Selectivity index, ratio of CC50 for human normal cells to CC50 for human HSC4 cells; type: functional; in short: as §2
HL-60 [9] = experiment: Cytotoxicity against human HL60 cells after 24 hrs; type: functional; conditions: HL-60, 24 h; in short: as §1
HL-60 [10] = experiment: Selectivity index, ratio of CC50 for human normal cells to CC50 for human HL60 cells; type: functional; in short: as §2
[11] = Partition coefficient, log P of the compound; type: physicochemical; conditions: octanol/water
Mus musculus [12] = experiment: Toxicity in mouse assessed as induction of mortality at 30 to 300 mg/kg, ip; type: organism-based; design: dose 30-300 mg/kg, route intraperitoneal; conditions: in vivo
Mus musculus [13] = experiment: Neurotoxicity in mouse assessed at 30 to 300 mg/kg, ip after 0.5 hrs; type: toxicity, organism-based; design: dose 30-300 mg/kg, route intraperitoneal; conditions: in vivo
In short: (§3)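 Mice received 30, 100 or 300 mg/kg intraperitoneally and were examined at 0.5 and 4 h for mortality and neurological deficit, following NINDS screening protocols. Results were recorded as the number of mice showing a deficit over the number treated per dose.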

Mus musculus [14] = experiment: Neurotoxicity in mouse assessed at 30 to 300 mg/kg, ip after 4 hrs; type: toxicity, organism-based; design: dose 30-300 mg/kg, route intraperitoneal; conditions: in vivo; in short: as §3
HL-60 [15] = experiment: Induction of internucleosomal DNA fragmentation in human HL60 cells after 6 hrs; type: functional, cell-based
In short: (§4)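 HL-60 and HSC-2 cells were incubated with compound for 6 h. Internucleosomal DNA fragmentation was then examined against a DNA molecular-weight marker.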

HSC-2 [16] = experiment: Induction of internucleosomal DNA fragmentation in human HSC2 cells after 6 hrs; type: functional, cell-based; in short: as §4
HL-60 [17] = experiment: Induction of apoptosis in human HL60 cells assessed as caspase-3 activation; type: functional, cell-based
In short: (§5)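 HL-60 and HSC-2 cells were incubated with compound for 5 h, then caspase-3 activation was measured. The positive control was UV irradiation (6 J/m²/min for 1 min) followed by 3 h incubation. Bars show mean ± SD, n = 3.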

HSC-2 [18] = experiment: Induction of apoptosis in human HSC2 cells assessed as caspase-3 activation; type: functional, cell-based; in short: as §5

SMILES	Activity (Mus musculus [1])	CC50 [2]	CC50 [3]	CC50 [4]	CC50 (HSC-2 [5])	Selectivity Index (HSC-2 [6])	CC50 (HSC-4 [7])	Selectivity Index (HSC-4 [8])	CC50 (HL-60 [9])	Selectivity Index (HL-60 [10])	logP [11]	Activity (Mus musculus [12])	Activity (Mus musculus [13])	Activity (Mus musculus [14])	Activity (HL-60 [15])	Activity (HSC-2 [16])	Activity (HL-60 [17])	Activity (HSC-2 [18])
N[C@@H](Cc1ccc(N(CCCl)CCCl)cc1)C(=O)O	4 mg/kg	–	–	–	–	–	–	–	–	–	–	–	–	–	–	–	–	–
COc1cc(/C=C2\CCC/C(=C\c3cccc([N+](=O)[O-])c3)C2=O)cc(OC)c1OC	–	336 µM	> 400 µM	> 400 µM	73 µM	>5.2	92 µM	>4.1	59 µM	>6.4	4.53	Non-toxic	Non-toxic	Non-toxic	–	–	–	–
O=C1/C(=C/c2ccc(Cl)cc2)CCC/C1=C\c1ccccc1[N+](=O)[O-]	–	> 400 µM	400 µM	> 400 µM	3.7 µM	>108	6.1 µM	>66	7.6 µM	>53	5.38	Non-toxic	–	–	Active	inactive	Active	inactive
